Columns and labels:
Type in all cases: functional
Mythimna separata [1] = experiment: Insecticidal activity against pre-third-instar larvae of Mythimna separata (Oriental armyworm) in wheat leaves at 1 mg/mL after 33 days by leaf-dipping method; conditions: 792 h
In short: (§1)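 Compounds dissolved in acetone at 1 mg/mL. Fresh wheat leaves dipped 3 s, then dried at room conditions. Acetone-only leaves served as blank control and toosendanin as positive control. Ten larvae per dish fed treated leaves, replenished when consumed, for 48 h. Untreated fresh leaves were then given until adult emergence. Held at 25 ± 2 °C, 65−80% RH, 12 h/12 h light/dark. Activity calculated by formula.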

Mythimna separata [2] = experiment: Insecticidal activity against pre-third-instar larvae of Mythimna separata (Oriental armyworm) in wheat leaves at 1 mg/mL after 20 days by leaf-dipping method; conditions: 480 h; in short: as §1
Mythimna separata [3] = experiment: Insecticidal activity against pre-third-instar larvae of Mythimna separata (Oriental armyworm) in wheat leaves at 1 mg/mL after 5 days by leaf-dipping method; conditions: 120 h; in short: as §1

Compound | mortality at 1000 µg/mL (Mythimna separata [1]) | mortality at 1000 µg/mL (Mythimna separata [2]) | mortality at 1000 µg/mL (Mythimna separata [3])
CCCC(=O)OC[C@@H]1[C@H](c2cc(OC)c(OC)c(OC)c2)c2cc3c(cc2C2=NOC[C@H]21)OCO3 | 34.5% | 13.8% | 6.7%
COc1cc([C@@H]2c3cc4c(cc3/C(=N/OS(=O)(=O)c3ccc(C)cc3)[C@H]3COC(=O)[C@@H]23)OCO4)cc(OC)c1OC | 44.8% | 34.5% | 20%
COc1cc([C@@H]2c3cc4c(cc3/C(=N/OS(=O)(=O)c3ccc(Cl)cc3)[C@H]3COC(=O)[C@@H]23)OCO4)cc(OC)c1OC | 55.2% | 37.9% | 26.7%
COc1ccc(C(=O)OC[C@@H]2[C@H](c3cc(OC)c(OC)c(OC)c3)c3cc4c(cc3C3=NOC[C@H]32)OCO4)cc1 | 37.9% | 13.8% | 6.7%
CCCCCCCCOC(=O)[C@@H]1[C@H](c2cc(OC)c(OC)c(OC)c2)c2cc3c(cc2C2=NOC[C@H]21)OCO3 | 37.9% | 34.5% | 30%
COC(=O)[C@@H]1[C@H](c2cc(OC)c(OC)c(OC)c2)c2cc3c(cc2C2=NOC[C@H]21)OCO3 | 41.4% | 31% | 23.3%
CCCCCCCC(=O)OC[C@@H]1[C@H](c2cc(OC)c(OC)c(OC)c2)c2cc3c(cc2C2=NOC[C@H]21)OCO3 | 17.2% | 6.9% | 0%
COc1cc([C@@H]2c3cc4c(cc3/C(=N\O)[C@H]3COC(=O)[C@H]23)OCO4)cc(OC)c1OC | 34.5% | 24.1% | 10%
COc1ccc(COC(=O)[C@@H]2[C@H](c3cc(OC)c(OC)c(OC)c3)c3cc4c(cc3C3=NOC[C@H]32)OCO4)cc1 | 44.8% | 37.9% | 26.7%
COc1cc([C@@H]2c3cc4c(cc3C3=NOC[C@H]3[C@@H]2C(=O)OCc2ccccc2)OCO4)cc(OC)c1OC | 37.9% | 31% | 23.3%
COc1cc([C@@H]2c3cc4c(cc3[C@H](O)[C@H]3COC(=O)[C@H]23)OCO4)cc(OC)c1OC [PODOFILOX] | 37.9% | 10.3% | 3.3%
COc1cc([C@@H]2c3cc4c(cc3C3=NOC[C@H]3[C@@H]2COC(=O)c2ccc([N+](=O)[O-])cc2)OCO4)cc(OC)c1OC | 58.6% | 37.9% | 26.7%
CCOC(=O)[C@@H]1[C@H](c2cc(OC)c(OC)c(OC)c2)c2cc3c(cc2C2=NOC[C@H]21)OCO3 | 44.8% | 31% | 20%
COc1cc([C@@H]2c3cc4c(cc3C3=NOC[C@H]3[C@@H]2C(=O)O)OCO4)cc(OC)c1OC | 41.4% | 31% | 20%
COc1cc([C@@H]2c3cc4c(cc3/C(=N/OS(=O)(=O)c3ccccc3)[C@H]3COC(=O)[C@@H]23)OCO4)cc(OC)c1OC | 24.1% | 6.9% | 0%
COc1cc([C@@H]2c3cc4c(cc3C3=NOC[C@H]3[C@@H]2C(=O)OCc2ccc([N+](=O)[O-])cc2)OCO4)cc(OC)c1OC | 27.6% | 24.1% | 23.3%
COc1cc([C@@H]2c3cc4c(cc3/C(=N/OS(=O)(=O)c3ccc(Br)cc3)[C@H]3COC(=O)[C@@H]23)OCO4)cc(OC)c1OC | 27.6% | 10.3% | 0%
COc1cc([C@@H]2c3cc4c(cc3C3=NOC[C@H]3[C@@H]2COC(=O)c2ccccc2)OCO4)cc(OC)c1OC | 41.4% | 27.6% | 26.7%

Compound | mortality at 1000 µg/mL (Mythimna separata [1]) | mortality at 1000 µg/mL (Mythimna separata [2]) | mortality at 1000 µg/mL (Mythimna separata [3])
COc1cc([C@@H]2c3cc4c(cc3C3=NOC[C@H]3[C@@H]2COC=O)OCO4)cc(OC)c1OC | 24.1% | 10.3% | 0%
CCCCOC(=O)[C@@H]1[C@H](c2cc(OC)c(OC)c(OC)c2)c2cc3c(cc2C2=NOC[C@H]21)OCO3 | 58.6% | 34.5% | 23.3%
COc1cc([C@@H]2c3cc4c(cc3C(=O)[C@H]3COC(=O)[C@H]23)OCO4)cc(OC)c1OC [PODOPHYLLOTOXONE] | 17.2% | 3.5% | 6.7%
COc1cc([C@@H]2c3cc4c(cc3/C(=N/OS(C)(=O)=O)[C@H]3COC(=O)[C@@H]23)OCO4)cc(OC)c1OC | 24.1% | 17.2% | 0%
COc1cc([C@@H]2c3cc4c(cc3/C(=N/O)[C@H]3COC(=O)[C@@H]23)OCO4)cc(OC)c1OC | 17.2% | 6.9% | 0%
COc1ccc(S(=O)(=O)O/N=C2/c3cc4c(cc3[C@@H](c3cc(OC)c(OC)c(OC)c3)[C@@H]3C(=O)OC[C@H]23)OCO4)cc1 | 24.1% | 3.5% | 0%
COc1cc([C@@H]2c3cc4c(cc3/C(=N/OS(=O)(=O)c3ccc(Cl)c([N+](=O)[O-])c3)[C@H]3COC(=O)[C@@H]23)OCO4)cc(OC)c1OC | 13.8% | 3.5% | 0%
COc1cc([C@@H]2c3cc4c(cc3C3=NOC[C@H]3[C@@H]2C(=O)OCCc2ccccc2)OCO4)cc(OC)c1OC | 41.4% | 27.6% | 20%
CC(=O)O[C@@H]1C[C@H](O)[C@@]23CO[C@@H](O)[C@]1(C)[C@@H]2C[C@@H](O)[C@]1(C)[C@@H]3C(=O)[C@H](OC(C)=O)[C@@]2(C)[C@H](c3ccoc3)C[C@H]3O[C@]321 [TOOSENDANIN] | 44.8% | 13.8% | 6.7%
CCCCNC(=O)[C@@H]1[C@H](c2cc(OC)c(OC)c(OC)c2)c2cc3c(cc2C2=NOC[C@H]21)OCO3 | 10.3% | 0% | 0%
CCc1ccc(S(=O)(=O)O/N=C2/c3cc4c(cc3[C@@H](c3cc(OC)c(OC)c(OC)c3)[C@@H]3C(=O)OC[C@H]23)OCO4)cc1 | 27.6% | 17.2% | 3.3%
COc1cc([C@@H]2c3cc4c(cc3C(=O)[C@H]3COC(=O)[C@@H]23)OCO4)cc(OC)c1OC [PICROPODOPHYLLONE] | 27.6% | 20.7% | 
COc1cc([C@@H]2c3cc4c(cc3C3=NOC[C@H]3[C@@H]2C(=O)OCc2cccc(F)c2)OCO4)cc(OC)c1OC | 34.5% | 34.5% | 23.3%
COc1cc([C@@H]2c3cc4c(cc3C3=NOC[C@H]3[C@@H]2COC(=O)Cc2ccccc2)OCO4)cc(OC)c1OC | 20.7% | 6.9% | 6.7%
COc1cc([C@@H]2c3cc4c(cc3C3=NOC[C@H]3[C@@H]2COC(=O)c2cccc(F)c2)OCO4)cc(OC)c1OC | 55.2% | 34.5% | 23.3%
COc1cc([C@@H]2c3cc4c(cc3C3=NOC[C@H]3[C@@H]2CO)OCO4)cc(OC)c1OC [ISOXAZOLOPODOPHYLLOL] | 37.9% | 20.7% | 20%
COc1cc([C@@H]2c3cc4c(cc3/C(=N/OS(=O)(=O)c3cccc([N+](=O)[O-])c3)[C@H]3COC(=O)[C@@H]23)OCO4)cc(OC)c1OC | 13.8% | 3.5% | 0%
